Measurements as given in the EternaBench riboswitch data.

Test system: MS2 coat protein
Test: apparent Kd, MS2 coat protein; higher = weaker binding; RNA-MaP array
Procedure, shortened: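 Designed RNAs were transcribed in place on an Illumina sequencing chip from sequenced DNA templates. At room temperature and with or without input ligand, they were incubated with fluorescently labeled MS2 coat protein from 1.5 nM to 3 μM, for 0.8–1.5 h at the lowest and 10–20 min at the highest concentrations. Apparent Kd is the median of the binding-curve fits made per cluster, with designs measured on fewer than 10 clusters excluded.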

[1] = designed as: ON switch for flavin mononucleotide, no ligand
[2] = ligand present: flavin mononucleotide, designed as: ON switch for flavin mononucleotide
[3] = designed as: OFF switch for flavin mononucleotide, no ligand
[4] = ligand present: flavin mononucleotide, designed as: OFF switch for flavin mononucleotide
[5] = designed as: ON switch for theophylline, no ligand
[6] = ligand present: theophylline, designed as: ON switch for theophylline
[7] = designed as: ON switch for tryptophan, no ligand
[8] = ligand present: tryptophan, designed as: ON switch for tryptophan
[9] = designed as: OFF switch for theophylline, no ligand
[10] = ligand present: theophylline, designed as: OFF switch for theophylline

Sequence	apparent Kd [1] [nM]	apparent Kd [2] [nM]	apparent Kd [3] [nM]	apparent Kd [4] [nM]	further results
UCCAGACAUGAGGAUCACCCAUGUUCAUGCCUCGGAGGAUAUCUAUGGGUGGAGGACUUUAGAGAAGGCCGAUCCG	674	458	–	–	–
GGGAAACAUGAGGAUCACCCAUGUGUACAUAAGUAAGGAUAUAGAAGAGGUGACAGUGGUCUAGAAGGUACAACAC	65.6	46.4	–	–	–
UACGGAGCUCAGAAGGGACACUGCGGAGAUAUGUCAGGAUAUGACUUCUUAUCGUGUGGUGACAUGAGGAUCACCCAUGUGCUU	–	–	209	338	–
AGCACAAAGUAGAAGGGUAGCACCGAUUUUCAUACAGGAUAUACGAAGGCAGGGUCAACAUGAGGAUCACCCAUGUUACCGCUU	5.59	5.39	–	–	–
GGGUGAAGUGAGAAGGUUGGUGCUAGUUAAUUCAAAGGAUAUCAUUACUACGACAUGAGGAUCACCCAUGUAGCUGUACUGGAA	–	–	14.3	12.4	–
GGCUGACAUGAGGAUCACCCAUGUAGUGAUACCAGUAAGAGAAUAUACCCUUGGCAGCACAGGUAACAACUCGUCUCCAAAGUAA	–	–	–	–	apparent Kd [5]: 42.7 nM; apparent Kd [6]: 78.9 nM
GACUUGCAAGAGAAGGCGGCCACCAAUCAUCGGAGUGUAAACUCUACAUGAGGAUCACCCAUGUCCGAGGAUAUCUUCAUCAGU	59.9	69.8	–	–	–
UCGCUGUAAGGAUAUACUCCGUUACUGUGUUAUAACGGACCGUAGAAGGUACAUGAGGAUCACCCAUGUGAAGU	–	–	11.1	17.8	–
CAGGGACAUGAGGAUCACCCAUGUAAGGAUAUGCCCAAAAGAGCGACUACUAAAGGAGGCAGAAGGUACGAACG	–	–	28.6	31.6	–
GGAAGUCAAGGAUAUACAUGAGGAUCACCCAUGUCAGGUGCCAAUUAUGUUCUAUAGUGUAGAAGGUGACAAUG	–	–	112	183	–
UACCUUAUGGAGAAGGCACGUCUCAGAGGAGCAACAUGAGGAUCACCCAUGUACCUGGGCUGAAGUGAGGAUAUCCAAAUCCCA	14.4	7.18	–	–	–
UAGCAUAGUACGGCCGCCACUCCUGGUUCCCGGCCGUGUGUAAGACAUGAGGAUCACCCAUGUAGGAGGACCGGGUAUCGCUUGC	–	–	–	–	apparent Kd [7]: 14 nM; apparent Kd [8]: 15.2 nM
ACAUACGAACGAGGAUAUCUCCACAUGAGGAUCACCCAUGUUUGGGUCCGAUAGUAGCGUGCAAAAGAGAAGGCGUGUACAUCC	–	–	22.8	25.5	–
ACUAUUCAUUAUGGCACAUGAGGAUCACCCAUGUAGUGCGAACAGGAUAUACAAAAGAAUGUCAAGUAGAAGGGUUCCAGGUUC	28	19.8	–	–	–
AUUACCCAAGGAUAUUGCAAUUGAGACAUGAGGAUCACCCAUGUACUUCCGGGUGUCAAUCAAGAAGGUGGAUGUU	–	–	23.1	20.9	–
GAUGCAACGCAGAAGGUAACCCAAUUAGGAGAUCUACAUGAGGAUCACCCAUGUAUUUGGAAAAUUAAGGAUAUGCCGAGGAUC	–	–	14.7	19.5	–
GGCGUGUACACAGGAUAUGAUACAUGAGGAUCACCCAUGUUCGCGCUGGAUCUACGUGAGAACGAUCAGAAGGGUGCUGCAGGG	398	229	–	–	–
AUAGAUAAGCAGAAGGGCUUGAGAUCCGUAACUAUUGACAUGAGGAUCACCCAUGUUCGUCCCUAGCAGGAUAUGCAAAGAAGC	61.2	22.5	–	–	–
AGCAGCCCUAAAGGAUAUUUGCGCGAGCAAAGCAAAGAAGGUUAAGGGUGGGCUUCAGAGACUACAUGAGGAUCACCCAUGUCC	448	112	–	–	–
CGGUCACAUGAGGAUCACCCAUGUAAGGAUAUAGAUGUCUGUGUCAACCGACGGGCUUCUAGAAGGUACGGAUG	–	–	18.6	18.1	–
CAAAUGAGAGGAUAUACAAUUAGAUUUCAAAGUCACAUCAGACAUGAGGAUCACCCAUGUAGAAGGCUCGGAUA	–	–	23.7	193	–
UUGUUUAGGAUAGGAUAUAGGUCUAAAAGUGAGUCGGACAUGAGGAUCACCCAUGUGGGUGCGAUCUAGAAGGAUCCGCCGCGG	–	–	754	269	–
UUGAUAGCAGGAUAUACCAGUCAUGUCUCGCAAUUUACCCGACAUGAGGAUCACCCAUGUAGAAGGGCUGUUUA	–	–	15.3	14.5	–
CGGAUUUGGUAGAAGGUUUCGUCACAUAUCGCAAAAGGAUAUACUAAACAUGAGGAUCACCCAUGUGUCGUGGGAGUUAAUUCA	–	–	72.3	70.5	–
AAUCCUAAUGUCAGGAUAUUGCAGAAGCCAGAACACAAGAAGGGACAUGAGGAUCACCCAUGUAUAGUCACAUA	–	–	22.4	59.1	–
GACAUGAGGAUCACCCAUGUGGGAAAGGUGUACUCUUGCGACUAGGAUAUGUUGUGGUCCCAGAGACAGAAGGAGUGGCGACGU	–	–	52.1	42	–
UCGAUACCUCUAAUGAAGACAUGAGGAUCACCCAUGUUUAACAGAAGGUAGUCGGGAAGAUAGACUAAGGAUAUGUUGCAGGUG	–	–	9.63	24.3	–

Sequence	apparent Kd [1] [nM]	apparent Kd [2] [nM]	apparent Kd [3] [nM]	apparent Kd [4] [nM]	further results
UUCACAAGAAUUUACAUGAGGAUCACCCAUGUCCUUGCAAAGGAGGAUAUUGAGUACAAGACCUACAAGAAGGCCAGAGACAAG	46.4	15.5	–	–	–
UGCCCAAACAUGAGGAUCACCCAUGUUGUGACCUCGGGAGCCAGAAGGGUAUUAAACAAGUCGGUACAGGAUAUGGUCUAGUAA	–	–	343	214	–
AGAAGUCCAGACUACACGUGGAAAAGCGAUACCAGACUCAUAGGUGUCCCUUGGCAGCGCGUAACAUGAGGAUCACCCAUGUGAU	–	–	–	–	apparent Kd [9]: 142 nM; apparent Kd [10]: 139 nM
GGCACACAUGAGGAUCACCCAUGUGGCGAUACCAGUUGAUGGUAAAACCCUUGGCAGCGCCAGUCACAUGCAGAUAGUUACUGAA	–	–	–	–	apparent Kd [5]: 13.9 nM; apparent Kd [6]: 16.5 nM
AAUGGAAGGGAGAAGGCACGCUCUGUCGAACCGUGAGGAUAUCCAUCGGGUAAUAUACAUGAGGAUCACCCAUGUGGCGUCCAG	25.8	14.6	–	–	–
AACAAGUAGGAGAAGGUAGAUGAGACUGUGCACUAAGGAUAUCCAUACAUGAGGAUCACCCAUGUCUGGACUAGUAUAUGGACA	–	–	5.74	5.69	–
GACACCGGUAUGGAGGAUAUGGGAGACAGUACAUGAGGAUCACCCAUGUCGUUAAGAAGAUAUCACCAGAAGGCCACUCGGUCGAG	13.5	9.63	–	–	–
GAAUUAAAUCAAGGAUAUCUGUGGAAGCGGACCUCUUACAUGAGGAUCACCCAUGUUCGCGAGCAAGAGAAGGUGAUUAGCGAA	–	–	414	131	–
UCUAGUGCAUAGGAUAUCAUGGUUCAUUAGUACUGAGAAGGAUGCACAUGAGGAUCACCCAUGUUCUCUGACAG	–	–	26.2	80.5	–
UUCUCACAUGAGGAUCACCCAUGUCUAAGGAGUACAGGAUAUGUGCCGUGAUUUUCGAGUACAGAAGGGUACAAUU	273	33.6	–	–	–
AUAGAGGAAGGAUAUACAUGAGGAUCACCCAUGUAACGAAGUAGUUGGAUGCCAUGAAGUAGAAGGUCCAGAUG	–	–	14.5	13.6	–
GGACCAAGGAGGGAGGAUAUCACAUACAAAACAUGAGGAUCACCCAUGUAGAAGAGACAAGAUACAGAGAAGGCCCAGAAAUAAAA	14	9.27	–	–	–
UGGUACAUGAGGAUCACCCAUGUCCUCAUCCGAGGACCGGUACGGCCGCCACUCGAAAUUGCGAUCGGCACAAAACAAAUGCUUG	–	–	–	–	apparent Kd [7]: 142 nM; apparent Kd [8]: 143 nM
CCAGCUCUAUAGGAUAUUCUUGAUGAAGACACGGAAGAAGGAUAGACAUGAGGAUCACCCAUGUCCUUACAUGU	–	–	19.4	17.3	–
GCGGUCCACUUGGAUACCAGCAGAUUAAUAAACAUGAGGAUCACCCAUGUAAGCGCCUUGUGCCCUUGGCAGCCAGGGUGGUCAG	–	–	–	–	apparent Kd [5]: 83.8 nM; apparent Kd [6]: 46.3 nM
CGAUACAAAUAAAGCGUUCGUCCGCCAGAUACCAGAUUCAUUUCCAUCCCUUGGCAGCUGUCGACAUGAGGAUCACCCAUGUUUG	–	–	–	–	apparent Kd [9]: 18.3 nM; apparent Kd [10]: 20.9 nM
UUCGACCACGAGAAGGUGACGAAGGCCGAUUGUCAAGGAUAUCGACACAUGAGGAUCACCCAUGUCAGAGCGGGACUAACUAAA	22.6	12.8	–	–	–
AGUAAAGUAGAAGGAUAUCACGAACAUGAGGAUCACCCAUGUUAAGAUCGGCGUGAGACAACAGAUGAGAAGGACUAAUAUGCU	–	–	10.9	10.2	–
UAGAGGUACGUUGGCGAACAUGAGGAUCACCCAUGUAAAUGAAGAAGGUGUGUUGCGCAAAACGACAAGGAUAUUCAAGACAUC	83.4	50.7	–	–	–
GUGCUACAUGAGGAUCACCCAUGUGUGUAACAACAAGGAUAUGAUGCUUUGCCCGAAAGGUCAGAAGGUGUACGGC	12.9	11.1	–	–	–
ACGAACAUGAGGAUCACCCAUGUUGUUUCUAAGACUCGGUCAAGAAGGUGUCGUUACGAGUCGAACAAGGAUAUUGAUCCGAAC	28.6	20.6	–	–	–
GUGAAACAUGAGGAUCACCCAUGUUAGGAUAUAGGUAACCUAGUACAUGAUCUGCUGGCUAGAAGGAACUGGAU	–	–	14.2	11.5	–
UAAUGCAUAACAUGAGGAUCACCCAUGUAGUAAAAUGGUGGUUAGGAUAUAGCACGUGAAUCGACCUAGAAGGAACGUCCUUAC	–	–	33.3	30	–
GACAAGACAGGAUAUACAUAUAUGUAGCACGAAGAGUUAAGACAUGAGGAUCACCCAUGUAGAAGGGUCAUAAA	–	–	19.2	17.7	–
UUUGAAAAGCAGAAGGUUCAUAACAUGAGGAUCACCCAUGUGACAUUAAUGAUCCGGUUUUUACGAAAGGAUAUGCUUCUCCUA	–	–	8.33	32.6	–
GAAGAACCCGGAGGAUAUGCAAAGGAACAUGAGGAUCACCCAUGUUUCUUUCGGAAAUCUAGUGAGCAGAAGGCCGAAAGGAAC	13.1	7.95	–	–	–
CCAGUUGACUAGAAGGCAAUACGGAUAAAGUAACUGACCACAUGAGGAUCACCCAUGUAUCCCAUUGAGGAUAUAGCAUUAAGU	–	–	44.2	25.8	–
